The text below walks through data of PMC12673082 (Nature Communications, 2025).

The target in one data set is T1, mP2X7 A312V (Mus musculus, UniProt Q9Z1M0, A312V).
T1 sequence (Q9Z1M0 1-595 A312V): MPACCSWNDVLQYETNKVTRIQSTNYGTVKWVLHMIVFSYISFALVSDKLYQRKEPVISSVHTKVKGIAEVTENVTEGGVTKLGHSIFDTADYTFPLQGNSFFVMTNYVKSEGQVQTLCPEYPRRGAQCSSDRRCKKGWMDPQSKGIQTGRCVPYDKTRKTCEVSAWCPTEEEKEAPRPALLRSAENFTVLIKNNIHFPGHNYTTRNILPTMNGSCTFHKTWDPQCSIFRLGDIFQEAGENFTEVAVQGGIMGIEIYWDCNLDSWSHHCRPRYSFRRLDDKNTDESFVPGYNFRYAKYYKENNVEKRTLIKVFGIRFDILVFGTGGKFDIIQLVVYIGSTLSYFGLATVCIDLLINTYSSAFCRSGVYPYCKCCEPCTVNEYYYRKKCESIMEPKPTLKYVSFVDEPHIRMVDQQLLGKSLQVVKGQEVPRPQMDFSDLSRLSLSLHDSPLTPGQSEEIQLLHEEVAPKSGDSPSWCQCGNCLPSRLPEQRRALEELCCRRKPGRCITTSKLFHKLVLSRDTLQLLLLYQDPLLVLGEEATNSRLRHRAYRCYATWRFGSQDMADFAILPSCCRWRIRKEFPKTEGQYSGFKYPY
Briefly: Whole-cell patch clamp, mP2X7 mutant. Format: cell-based. (In general: The patch-clamp technique gives a direct electrical read-out from membranes.)

The target of the next data set is hP2X1 (Homo sapiens, UniProt P51575). Description: Whole-cell patch clamp, ATP-evoked current, transfected HEK293. Format: cell-based. The following applies: HEK293, read-out: inhibition rate.
Chain of hP2X1 (P51575 whole entry): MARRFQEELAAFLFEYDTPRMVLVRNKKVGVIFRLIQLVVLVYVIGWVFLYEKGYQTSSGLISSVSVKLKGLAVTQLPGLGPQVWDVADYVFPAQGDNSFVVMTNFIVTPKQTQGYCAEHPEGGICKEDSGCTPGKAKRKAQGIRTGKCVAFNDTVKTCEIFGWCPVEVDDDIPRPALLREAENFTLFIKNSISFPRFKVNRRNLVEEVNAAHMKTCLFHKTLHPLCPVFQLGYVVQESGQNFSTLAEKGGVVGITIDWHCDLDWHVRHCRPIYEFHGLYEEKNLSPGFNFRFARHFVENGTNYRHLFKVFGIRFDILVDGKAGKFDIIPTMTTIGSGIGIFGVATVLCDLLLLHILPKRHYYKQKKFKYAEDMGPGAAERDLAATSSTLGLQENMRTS
Data set [1] deals with T2, pdP2X7 M105F (Ailuropoda melanoleuca, UniProt G1M6C4, M106F). Description: cell-based.
T2 sequence (G1M6C4 2-595 M106F): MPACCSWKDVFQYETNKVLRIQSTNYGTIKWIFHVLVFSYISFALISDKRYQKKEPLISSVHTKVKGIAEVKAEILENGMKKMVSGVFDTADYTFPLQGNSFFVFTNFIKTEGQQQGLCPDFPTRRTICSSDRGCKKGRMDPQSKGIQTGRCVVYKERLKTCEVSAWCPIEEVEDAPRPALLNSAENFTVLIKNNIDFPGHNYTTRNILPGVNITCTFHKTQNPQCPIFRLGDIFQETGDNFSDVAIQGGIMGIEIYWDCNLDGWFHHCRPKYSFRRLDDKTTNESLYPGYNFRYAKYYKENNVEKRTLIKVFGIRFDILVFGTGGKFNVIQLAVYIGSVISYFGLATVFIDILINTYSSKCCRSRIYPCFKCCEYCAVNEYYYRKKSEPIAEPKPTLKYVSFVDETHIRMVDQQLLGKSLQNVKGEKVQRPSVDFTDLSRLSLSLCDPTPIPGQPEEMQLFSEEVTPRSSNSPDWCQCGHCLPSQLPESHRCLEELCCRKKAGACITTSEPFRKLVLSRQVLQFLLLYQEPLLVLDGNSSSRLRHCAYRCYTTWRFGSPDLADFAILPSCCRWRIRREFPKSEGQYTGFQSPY
Another data set concerns the target hP2X2 (Homo sapiens, UniProt Q9UBL9). Description: Whole-cell patch clamp, ATP-evoked current, transfected HEK293. Format: cell-based. The following applies: HEK293, read-out: inhibition rate.
In another data set the target is mP2X7 Y108F/A312V (Mus musculus, UniProt Q9Z1M0, A312V/Y108F). Briefly: Whole-cell patch clamp, mP2X7 mutant. The following applies: 1 μM. The format is cell-based.
Chain of mP2X7 Y108F/A312V (Q9Z1M0 whole entry Y108F/A312V): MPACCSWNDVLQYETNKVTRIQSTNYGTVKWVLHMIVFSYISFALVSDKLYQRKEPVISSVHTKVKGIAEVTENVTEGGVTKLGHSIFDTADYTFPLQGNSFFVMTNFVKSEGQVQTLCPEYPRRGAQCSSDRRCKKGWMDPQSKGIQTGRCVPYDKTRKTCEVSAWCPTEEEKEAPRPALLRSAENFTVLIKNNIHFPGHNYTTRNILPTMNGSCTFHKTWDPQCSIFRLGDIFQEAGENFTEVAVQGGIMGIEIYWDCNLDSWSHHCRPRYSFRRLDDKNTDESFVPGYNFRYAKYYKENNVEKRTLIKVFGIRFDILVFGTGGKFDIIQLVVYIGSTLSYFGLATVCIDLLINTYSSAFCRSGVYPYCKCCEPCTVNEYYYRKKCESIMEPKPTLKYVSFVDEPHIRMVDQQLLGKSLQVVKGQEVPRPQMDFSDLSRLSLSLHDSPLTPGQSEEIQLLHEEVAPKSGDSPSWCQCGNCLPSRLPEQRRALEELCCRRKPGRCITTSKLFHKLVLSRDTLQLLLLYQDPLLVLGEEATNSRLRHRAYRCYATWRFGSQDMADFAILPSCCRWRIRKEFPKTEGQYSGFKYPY
The next data set concerns pdP2X7 Y298A. Briefly: Whole-cell patch clamp, pdP2X7 mutant. Format: cell-based, giant panda. The following applies: pd7Y298A, 30 μM.
A further data set has as its target pdP2X7 E305F (Ailuropoda melanoleuca, UniProt G1M6C4, E306F). Briefly: cell-based.
The target in data set [2] is T2, pdP2X7 M105F. The following applies: pd7 M105F, 10 μM.
The nature of data set [3]: Maximal soluble concentration in recording solution. Format: physicochemical.
For the next data set, the target named is T3, hP2X7 (Homo sapiens, UniProt Q99572).
T3 sequence (Q99572 1-595): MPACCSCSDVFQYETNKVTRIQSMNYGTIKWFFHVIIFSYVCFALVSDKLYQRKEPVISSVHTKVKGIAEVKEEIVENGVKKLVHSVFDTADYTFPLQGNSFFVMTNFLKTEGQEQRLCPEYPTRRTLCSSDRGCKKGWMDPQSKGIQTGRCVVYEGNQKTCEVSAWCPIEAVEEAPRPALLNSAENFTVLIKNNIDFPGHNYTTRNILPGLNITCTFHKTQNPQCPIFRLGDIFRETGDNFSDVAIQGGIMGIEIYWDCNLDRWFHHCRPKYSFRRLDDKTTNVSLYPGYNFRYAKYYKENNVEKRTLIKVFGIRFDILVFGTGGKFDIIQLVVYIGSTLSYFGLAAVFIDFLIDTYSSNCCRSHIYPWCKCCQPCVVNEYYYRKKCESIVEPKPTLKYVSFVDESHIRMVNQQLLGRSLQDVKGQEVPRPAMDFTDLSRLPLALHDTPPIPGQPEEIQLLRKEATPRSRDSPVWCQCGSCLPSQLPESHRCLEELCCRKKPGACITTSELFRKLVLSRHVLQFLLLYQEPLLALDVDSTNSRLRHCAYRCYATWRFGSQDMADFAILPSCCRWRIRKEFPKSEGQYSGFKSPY
Description: Whole-cell patch clamp, ATP-evoked current, transfected HEK293. Format: cell-based.

The target of a further data set is pdP2X7 P96G (Ailuropoda melanoleuca, UniProt G1M6C4, P97G). The following applies: pd7 P96G, 10 μM.
Chain of pdP2X7 P96G (G1M6C4 2-595 P97G): as the sequence (G1M6C4 2-595 M106F) above, with P96G, F105M counted along it
A further data set addresses pdP2X7 F103A (Ailuropoda melanoleuca, UniProt G1M6C4, F104A). The following applies: pd7 F103A, 10 μM.
The target of a further data set is pdP2X7 F95A (Ailuropoda melanoleuca, UniProt G1M6C4, F96A). The following applies: pd7 F95A, 10 μM.
Chain of pdP2X7 F95A (G1M6C4 2-595 F96A): as the sequence (G1M6C4 2-595 M106F) above, with F95A, F105M counted along it
Another data set has as its target hP2X4 (Homo sapiens, UniProt Q99571). Description: Nystatin-perforated patch recording, ATP-evoked current, HEK293. The following applies: HEK293, read-out: inhibition rate. The format is cell-based.
Another data set addresses pdP2X7 V312A (Ailuropoda melanoleuca, UniProt G1M6C4, V313A). The following applies: pd7 V312A, 10 μM.
A further data set relates to P2rx7+/+ mice. Description: Murine full-thickness wound infection model. The format is in vivo, mouse. The following applies: 7.5 mg/ml, 50 μL s.c. twice daily, 7 days, vs control solvent. A digest of the protocol: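 WT C57BL/6J mice (8–10 weeks) were anesthetized, their backs shaved and iodine-disinfected, and a 6 mm punch wound made. 20 μL S. aureus (1×10^7 CFU/ml, saline-washed) was applied to the wound. After 24 h of infection, mice were randomized to test compound (7.5 mg/ml, 50 μL) or vehicle (20% sulfobutylether-β-cyclodextrin in saline), given s.c. around the wound twice daily for 7 days. Wound area was imaged daily and quantified. Data are mean ± SEM.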

The subject of another data set is pdP2X7 K297R. Briefly: Whole-cell patch clamp, pdP2X7 mutant. Format: cell-based, giant panda. The following applies: pd7K297R, 30 μM.

≈ marks a conversion by molar mass, not a printed value. Where “and” joins values, the source holds several entries; their conditions need not be identical. Equal entries are not always repeated. Some results are limits rather than exact numbers.

The IC50 is the concentration needed to halve the response being measured. High values mean weaker potency, low ones greater potency. Broadly, the inhibition is the change of the read-out against control, counted positive when it falls. What is called solubility is how much of the substance goes into solution per volume. A low value points to a poorly soluble substance.

Chain of pdP2X7 F103A (G1M6C4 2-595 F104A): as the sequence (G1M6C4 2-595 M106F) above, with F103A, F105M counted along it
Chain of pdP2X7 E305F (G1M6C4 2-595 E306F): as the sequence (G1M6C4 2-595 M106F) above, with F105M, E305F counted along it
Chain of hP2X2 (Q9UBL9 whole entry): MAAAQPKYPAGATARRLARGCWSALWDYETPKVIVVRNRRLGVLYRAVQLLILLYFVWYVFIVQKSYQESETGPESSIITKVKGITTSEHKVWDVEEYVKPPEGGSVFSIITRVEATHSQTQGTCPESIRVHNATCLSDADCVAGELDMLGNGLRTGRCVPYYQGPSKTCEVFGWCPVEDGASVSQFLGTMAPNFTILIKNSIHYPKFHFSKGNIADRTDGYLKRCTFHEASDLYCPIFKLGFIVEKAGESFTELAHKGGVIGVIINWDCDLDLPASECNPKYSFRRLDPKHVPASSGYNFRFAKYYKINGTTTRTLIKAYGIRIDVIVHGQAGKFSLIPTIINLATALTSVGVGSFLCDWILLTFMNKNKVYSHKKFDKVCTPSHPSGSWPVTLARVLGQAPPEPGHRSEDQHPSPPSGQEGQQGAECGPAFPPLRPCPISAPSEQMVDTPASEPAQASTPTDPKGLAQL
Chain of pdP2X7 V312A (G1M6C4 2-595 V313A): as the sequence (G1M6C4 2-595 M106F) above, with F105M, V312A counted along it
Chain of hP2X4 (Q99571 whole entry): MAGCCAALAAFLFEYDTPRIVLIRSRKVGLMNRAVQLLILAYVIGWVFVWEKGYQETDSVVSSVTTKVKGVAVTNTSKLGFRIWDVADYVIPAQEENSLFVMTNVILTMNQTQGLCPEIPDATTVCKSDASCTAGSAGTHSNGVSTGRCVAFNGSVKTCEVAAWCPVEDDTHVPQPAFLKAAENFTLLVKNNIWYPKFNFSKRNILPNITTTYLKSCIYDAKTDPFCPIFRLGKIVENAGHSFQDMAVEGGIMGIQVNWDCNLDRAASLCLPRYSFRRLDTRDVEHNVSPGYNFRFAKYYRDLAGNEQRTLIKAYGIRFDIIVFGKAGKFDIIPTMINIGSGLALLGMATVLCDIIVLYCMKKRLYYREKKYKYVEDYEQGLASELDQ

Regarding `C=CC[C@@H]1c2ccc(OC)c(OC)c2CN2CCc3cc4c(cc3[C@H]12)OCO4` [PSFL1191, (13R,13aS)-13-allyl-9,10-dimethoxy-5,8,13,13a-tetrahydro-6H-1,3dioxolo[4,5-g]isoquinolino[3,2-a]isoquinoline], the concentration for half-maximal inhibition (IC50) on mP2X7 A312V stood at 0.908 ± 0.026 µM; against pdP2X7 M105F [1], 2.06 µM; against pdP2X7 E305F it was 1.57 ± 0.36 µM; at hP2X7, 0.248 ± 0.017 µM. Moreover, the “fold increase of inhibition compared to m7WT” value was ~ 21 fold and 21 fold on mP2X7 A312V (mP2X7 A312V, 1 μM); around 26 fold at mP2X7 Y108F/A312V. Besides, the results for the inhibition at 30 µM at hP2X1, on hP2X2 and on hP2X4 were -8.35 ± 4.49%, 3.09 ± 7.46% and -17.6 ± 9%, respectively. Further, the inhibition rate in the data set with pdP2X7 Y298A and with pdP2X7 K297R was at most 50% each time. In addition, the “inhibitory effect on ATP (1 mM)-induced activation (inhibition ratio)” value on pdP2X7 M105F [2] is reported as “significantly attenuated”; on pdP2X7 P96G, “significantly attenuated”; on pdP2X7 F103A, “significantly attenuated”; at pdP2X7 F95A it was “did not”; on pdP2X7 V312A, “significantly attenuated”. The amount in solution in data set [3] (solubility) came to 30 µM (≈ 11.4 µg/mL). For the same molecule, the “fold difference in affinity for hP2X7 between PSFL1191 and PSFL1190” value on hP2X7 was ~50 fold and > 50 fold. For the same molecule, the “wound healing (wound area)” value in the data set on P2rx7+/+ mice was “did not influence the wound healing rate”.
